Assay [1] addresses Probable G-protein coupled receptor 34 (Mus musculus) (UniProt Q9R1K6). Put plainly: Agonist activity at mouse GPR34 expressed in HEK293 cells co-transfected with AP-TGFalpha/Galphaq/i1 assessed as induction of ectodomain shedding of membrane bound AP-TGFalpha after 1 hr by p-NPP substrate based microplate reader analysis relative to positive control. Format: cell-based. An outline of the steps:
(§1)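 HEK293 cells transiently transfected with AP-TGFα, chimeric Gα and mouse GPR34 vectors, then treated with compound. Empty-vector cells (AP-TGFα plus chimeric Gα) served as background. Receptor-specific AP-TGFα release was taken after subtracting that background, and concentration-response curves gave EC50 and Emax. Mean and SEM of 3−8 independent experiments.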

Assay [2] addresses Putative P2Y purinoceptor 10 (Mus musculus, UniProt Q8BFU7). Put plainly: Agonist activity at mouse P2Y10 expressed in HEK293 cells co-transfected with AP-TGFalpha/Galphaq/i1 assessed as induction of ectodomain shedding of membrane bound AP-TGFalpha after 1 hr by p-NPP substrate based microplate reader analysis. Format: cell-based. An outline of the steps: (§2)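 Run the same way as the GPR34 shedding assay, but with a mouse P2Y10 expression vector in HEK293 cells alongside AP-TGFα and chimeric Gα. Receptor-specific AP-TGFα release was found by subtracting the empty-vector background. EC50 and Emax came from concentration-response curves. Mean and SEM of 3−8 independent experiments.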

Assay [3] has as its target Probable G-protein coupled receptor 34 (Mus musculus) (UniProt Q9R1K6). Put plainly: Agonist activity at mouse GPR34 expressed in HEK293 cells co-transfected with Galphaq/i1 assessed as increase in calcium influx by calcium 5 dye based FLIPR assay. Format: functional, cell-based. The method, boiled down:
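Mouse GPR34-expressing HEK293 cells were monitored for calcium influx after compound was added at 100 nM or 10 nM. Each run was done in triplicate and reported as mean and S.D.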

Assay [4] addresses Probable G-protein coupled receptor 34 (Mus musculus, UniProt Q9R1K6). Kind of assay: (§3) Agonist activity at mouse GPR34 expressed in HEK293 cells co-transfected with AP-TGFalpha/Galphaq/i1 assessed as induction of ectodomain shedding of membrane bound AP-TGFalpha after 1 hr by p-NPP substrate based microplate reader analysis. Format: cell-based. The method, boiled down: as §1
The target of assay [5] is Probable G-protein coupled receptor 34 (Mus musculus) (UniProt Q9R1K6). The description is as §3. Format: cell-based. The method, boiled down:
as §1

In assay [6] the target is Putative P2Y purinoceptor 10 (Mus musculus) (UniProt Q8BFU7). Put plainly: Agonist activity at mouse P2Y10 expressed in HEK293 cells co-transfected with AP-TGFalpha/Galphaq/i1 assessed as induction of ectodomain shedding of membrane bound AP-TGFalpha after 1 hr by p-NPP substrate based microplate reader analysis relative to positive control. Conditions: filed as agonist. Format: cell-based. The method, boiled down: as §2
Chain of Putative P2Y purinoceptor 10 (Mus musculus) (Q8BFU7 whole entry, the tested form may be a part): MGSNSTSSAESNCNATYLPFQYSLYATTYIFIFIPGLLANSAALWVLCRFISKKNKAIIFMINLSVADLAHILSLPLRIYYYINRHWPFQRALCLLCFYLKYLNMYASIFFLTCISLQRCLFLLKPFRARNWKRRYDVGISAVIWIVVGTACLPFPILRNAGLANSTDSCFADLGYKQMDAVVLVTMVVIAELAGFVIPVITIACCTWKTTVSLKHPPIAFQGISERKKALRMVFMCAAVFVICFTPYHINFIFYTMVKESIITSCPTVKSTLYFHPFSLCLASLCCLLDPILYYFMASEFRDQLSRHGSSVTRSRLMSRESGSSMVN

Assay [7] concerns the target Probable G-protein coupled receptor 34 (Mus musculus) (UniProt Q9R1K6). Put plainly: Agonist activity at mouse GPR34 expressed in HEK293 cells co-transfected with AP-TGFalpha/Galphaq/i1 assessed as induction of ectodomain shedding of membrane bound AP-TGFalpha after 1 hr by p-NPP substrate based microplate reader analysis relative to control. Format: cell-based. The method, boiled down: as §1

For assay [8], the target named is Putative P2Y purinoceptor 10 (Mus musculus) (UniProt Q8BFU7). Kind of assay: Agonist activity at mouse P2Y10 expressed in HEK293 cells co-transfected with AP-TGFalpha/Galphaq/i1 assessed as induction of ectodomain shedding of membrane bound AP-TGFalpha after 1 hr by p-NPP substrate based microplate reader analysis relative to control. Format: cell-based. An outline of the steps: as §2

For assay [9], the target named is T1, G protein-coupled receptor 34a (Danio rerio, UniProt Q6XCC7).
T1 sequence (Q6XCC7 whole entry): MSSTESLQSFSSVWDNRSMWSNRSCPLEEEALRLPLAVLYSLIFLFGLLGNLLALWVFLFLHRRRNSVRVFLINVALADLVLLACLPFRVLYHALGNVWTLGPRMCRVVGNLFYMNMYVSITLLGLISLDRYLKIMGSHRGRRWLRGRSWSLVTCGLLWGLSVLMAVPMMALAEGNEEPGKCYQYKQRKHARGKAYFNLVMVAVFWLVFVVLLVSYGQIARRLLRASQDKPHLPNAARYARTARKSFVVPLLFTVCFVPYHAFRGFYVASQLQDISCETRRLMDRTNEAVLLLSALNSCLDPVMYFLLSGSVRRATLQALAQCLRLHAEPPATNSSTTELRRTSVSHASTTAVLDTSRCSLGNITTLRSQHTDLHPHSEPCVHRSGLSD
Kind of assay: Agonist activity at zebrafish GPR34 type a expressed in HEK293 cells co-transfected with AP-TGFalpha/Galphaq/i1 assessed as induction of ectodomain shedding of membrane bound AP-TGFalpha after 1 hr by p-NPP substrate based microplate reader analysis. Format: cell-based.

For assay [10], the target named is T2, G protein-coupled receptor 34b (Danio rerio, UniProt B0S6P9).
T2 sequence (B0S6P9 whole entry): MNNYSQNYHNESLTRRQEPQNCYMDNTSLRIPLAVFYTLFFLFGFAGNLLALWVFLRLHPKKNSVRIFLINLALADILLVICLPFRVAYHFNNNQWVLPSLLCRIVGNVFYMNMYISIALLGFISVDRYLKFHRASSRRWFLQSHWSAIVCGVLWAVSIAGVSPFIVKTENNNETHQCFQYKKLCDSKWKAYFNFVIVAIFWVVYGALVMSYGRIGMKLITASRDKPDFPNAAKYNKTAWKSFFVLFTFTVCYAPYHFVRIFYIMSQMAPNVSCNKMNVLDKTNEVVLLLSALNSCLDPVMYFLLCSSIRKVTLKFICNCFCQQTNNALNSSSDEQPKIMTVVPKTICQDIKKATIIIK
Put plainly: Agonist activity at zebrafish GPR34 type b expressed in HEK293 cells co-transfected with AP-TGFalpha/Galphaq/i1 assessed as induction of ectodomain shedding of membrane bound AP-TGFalpha after 1 hr by p-NPP substrate based microplate reader analysis. Format: cell-based.

Assay [11] concerns the target T3, G protein-coupled receptor 34a (Danio rerio) (UniProt Q6XCC7).
T3 sequence (whole entry): T1 sequence (Q6XCC7 whole entry)
Put plainly: Agonist activity at zebrafish GPR34 type a expressed in HEK293 cells co-transfected with AP-TGFalpha/Galphaq/i1 assessed as induction of ectodomain shedding of membrane bound AP-TGFalpha after 1 hr by p-NPP substrate based microplate reader analysis relative to control. Format: cell-based.

The target of assay [12] is T4, G protein-coupled receptor 34b (Danio rerio) (UniProt B0S6P9).
T4 sequence (whole entry): T2 sequence (B0S6P9 whole entry)
Kind of assay: Agonist activity at zebrafish GPR34 type b expressed in HEK293 cells co-transfected with AP-TGFalpha/Galphaq/i1 assessed as induction of ectodomain shedding of membrane bound AP-TGFalpha after 1 hr by p-NPP substrate based microplate reader analysis relative to control. Format: cell-based.

The target in assay [13] is Probable G-protein coupled receptor 34 (Homo sapiens, UniProt Q9UPC5). Put plainly: Agonist activity at human GPR34 expressed in HEK293 cells co-transfected with AP-TGFalpha/Galphaq/i1 assessed as induction of ectodomain shedding of membrane bound AP-TGFalpha after 1 hr by p-NPP substrate based microplate reader analysis. Format: cell-based.
Chain of Probable G-protein coupled receptor 34 (Homo sapiens, UniProt Q9UPC5) (Q9UPC5 whole entry, the tested form may be a part): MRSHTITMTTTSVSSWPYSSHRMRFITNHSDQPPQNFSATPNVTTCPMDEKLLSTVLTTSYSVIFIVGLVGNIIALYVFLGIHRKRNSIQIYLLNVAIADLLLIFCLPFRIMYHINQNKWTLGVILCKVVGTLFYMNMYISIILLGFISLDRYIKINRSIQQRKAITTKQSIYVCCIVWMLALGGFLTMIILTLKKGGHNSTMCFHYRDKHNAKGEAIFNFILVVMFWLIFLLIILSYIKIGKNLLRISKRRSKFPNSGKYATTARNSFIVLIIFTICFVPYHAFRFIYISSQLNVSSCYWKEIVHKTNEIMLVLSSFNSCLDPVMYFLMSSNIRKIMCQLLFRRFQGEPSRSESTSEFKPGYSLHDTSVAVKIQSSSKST

The text below walks through data of ChEMBL document CHEMBL4725358 (J Med Chem, 2020).

The source made the active and inactive calls. The calls are words filed in the database; no cut-off is given here. Bounds are passed on as bounds.

Chain of Putative P2Y purinoceptor 10 (Q8BFU7 whole entry, the tested form may be a part): as the sequence (Q8BFU7 whole entry, the tested form may be a part) above
Chain of Probable G-protein coupled receptor 34 (Mus musculus) (Q9R1K6 whole entry, the tested form may be a part): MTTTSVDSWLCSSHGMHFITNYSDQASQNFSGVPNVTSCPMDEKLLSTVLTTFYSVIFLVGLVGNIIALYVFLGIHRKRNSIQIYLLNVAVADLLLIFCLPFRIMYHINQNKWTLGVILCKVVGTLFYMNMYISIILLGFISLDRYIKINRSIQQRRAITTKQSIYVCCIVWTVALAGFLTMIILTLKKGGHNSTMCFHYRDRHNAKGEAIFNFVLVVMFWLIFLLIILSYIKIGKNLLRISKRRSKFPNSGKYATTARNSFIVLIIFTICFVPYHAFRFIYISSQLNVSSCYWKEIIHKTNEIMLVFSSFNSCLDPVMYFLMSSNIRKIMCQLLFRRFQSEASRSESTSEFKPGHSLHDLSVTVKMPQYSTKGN
Chain of Probable G-protein coupled receptor 34 (Mus musculus, UniProt Q9R1K6) (Q9R1K6 whole entry, the tested form may be a part): as above

As for `CCCCCCCCCCCOc1ccccc1CCC(=O)O[C@H]1CCOC[C@@H]1OP(=O)(O)OC[C@H](N)C(=O)O`, in [1], the “fold change (FC)” value is “inactive”. The results for the EC50 in assay [2] and in [4] (hek293) were 12 nM and “Not Active”, respectively. In [3], the result was inactive. Further, the pEC50 entry in assay [5] was “inactive”. Moreover, in assay [6], the fold change (FC) is 0.14. Moreover, in assay [7], the Emax result is “inactive”. Also, the Emax in assay [8] came to 11.1%.
`CCCCCCCC/C=C\CCCCCCCC(=O)OC[C@@H](O)COP(=O)(O)OC[C@H](N)C(=O)O`: the EC50 in [9] amounted to 130 nM; in assay [2] it was 20 nM; in [10] it was 3.5 nM. Besides, the Emax in assay [11] was 22.1%; in assay [8], 13.6%; in assay [12] it was 25.1%.
For the compound `CCOC[C@H](COC(=O)CCc1ccccc1OCc1cccc(Oc2ccccc2)c1)OP(=O)(O)OC[C@H](N)C(=O)O`, the EC50 in assay [9] was over 3000 nM; in assay [2], over 3000 nM; in [10], 1200 nM; in assay [4] (read-out: EC50), 5 nM.
As to `CCCCCCCCCCCOc1ccccc1CCC(=O)O[C@@H]1CCOC[C@H]1OP(=O)(O)OC[C@H](N)C(=O)O`, the EC50 turned out to be 510 nM in assay [9]; 1 nM in assay [2]; 12 nM in assay [10]; 0.75 nM in assay [13]; 0.83 nM in assay [4] (read-out: EC50). The fold change (FC) in assay [1] (filed as agonist) worked out at 100; in assay [6], 1.7. Besides, the outcome in [3] (filed as agonist) was Active. In addition, the Emax stood at 14% in [11], 10.3% in [7], 10.6% in assay [8] and 25% in [12].
Take `CCCCCCCC/C=C\CCCCCCCC(=O)O[C@H](C)COP(=O)(O)OC[C@H](N)C(=O)O`: the fold change (FC) in assay [1] (filed as agonist) came out at 0.22; in [6], 0.02. Further, the EC50 in [2] is 79 nM; in assay [4] (read-out: EC50) it was 250 nM. The Emax in assay [7] amounted to 6.1%; in assay [8], 11.4%.

Usually EC50 stands for the concentration at which the effect is half-maximal. A word on the Emax: it is the maximal effect, on the per cent scale that the assay sets.
